Laboratory results taken from ChEMBL document CHEMBL1132156, “Synthesis and structure-activity relationships of potential anticancer agents: alkylcarbamates of 3-(9-acridinylamino)-5-hydroxymethylaniline” (J Med Chem, 1999).
Each block holds one compound with its values, some of them ahead of it.

How the values were obtained:
[1] = tested on: HL-60; experiment: In vitro growth inhibition against human leukemia HL-60 cell line; assay type: functional, cell-based
Procedure, shortened: (§1)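 HL-60 cells were seeded at 5×10^4 cells/mL in RPMI 1640 with 10% heat-inactivated FBS, penicillin and streptomycin, at 37 °C in 5% CO2. Cells were exposed for 72 h to six or seven drug concentrations, run in duplicate. Viability was read by XTT-tetrazolium microculture absorbance, and IC50 was derived from median-effect plot analysis.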

[2] = tested on: HL-60; experiment: In vitro inhibition of human leukemic HL-60 cell growth in culture; assay type: functional, cell-based; procedure, shortened: as §1
[3] = tested on: Mus musculus; experiment: […] anticancer activity against B6D2F-1 mice bearing P388 leukemia measured by the Average survival time(days) at an intravenous dose of 22(mg/kg).; assay type: functional
Procedure, shortened: (§2)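 Male B6D2F1 mice, 8 weeks old, 20–25 g. P388/0 ascites cells (0.2 mL, ascites:saline 1.10) were implanted iv on day 0, and the tumor grew in the liver. Drug was given iv by tail vein on days 1, 3, 5, 7 and 9 (Q2Dx5), with 4–5 mice per group. Survival time was scored as 8 a.m. (0.0), 1 p.m. (0.25) or 5 p.m. (0.5) deaths. %ILS was averaged against untreated controls, and toxic deaths were counted.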

[4] = tested on: Mus musculus; experiment: […] anticancer activity against B6D2F-1 mice bearing P388 leukemia measured by the Average survival time(days) at an intravenous dose of 30(mg/kg).; assay type: functional; procedure, shortened: as §2
[5] = tested on: Mus musculus; experiment: […] anticancer activity against B6D2F-1 mice bearing P388 leukemia measured by the average survival time(days) at an intravenous dose of 16(mg/kg)..; assay type: functional; procedure, shortened: as §2
[6] = tested on: Mus musculus; experiment: […] anticancer activity against B6D2F-1 mice bearing P388 leukemia measured by the average weight change(g) after day 7 at an intravenous dose of 22(mg/kg).; assay type: functional
Procedure, shortened: (§3)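 Male B6D2F1 mice (8 weeks old, 20–25 g) were implanted iv on day 0 with P388/0 ascites cells (0.2 mL; ascites:saline 1.10), which grew in the liver. Drug was given iv via the tail vein, Q2Dx5, on days 1, 3, 5, 7 and 9. Groups had 4–5 mice. Day 1 value is mean body weight; later days are weight change.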

[7] = tested on: Mus musculus; experiment: […] anticancer activity against B6D2F-1 mice bearing P388 leukemia measured by the average weight change(g) after day 7 at an intravenous dose of 30(mg/kg).; assay type: functional
Procedure, shortened: (§4)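 Male B6D2F1 mice (8 weeks old, 20–25 g) were implanted iv on day 0 with P388/0 ascites cells (0.2 mL; ascites:saline = 1.10). Tumor grew in the liver. Drug was given iv via the tail vein, Q2Dx5, on days 1, 3, 5, 7 and 9. Body weight was recorded on days 1, 7, 9 and 11 and reported as the average change (g).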

[8] = tested on: Mus musculus; experiment: […] anticancer activity against B6D2F-1 mice bearing P388 leukemia measured by the increase in lifespan at an intravenous dose of 16(mg/kg)..; assay type: functional; procedure, shortened: as §2
[9] = tested on: Mus musculus; experiment: […] anticancer activity against B6D2F-1 mice bearing P388 leukemia measured by the average weight change(g) after day 9 at an intravenous dose of 16(mg/kg).; assay type: functional; procedure, shortened: as §4
[10] = tested on: Mus musculus; experiment: […] anticancer activity against B6D2F-1 mice bearing P388 leukemia measured by the average weight change(g) after day 9 at an intravenous dose of 30(mg/kg).; assay type: functional; procedure, shortened: as §4
[11] = tested on: Mus musculus; experiment: […] anticancer activity against B6D2F-1 mice bearing P388 leukemia measured by the average weight change(g) after day 11 at an intravenous dose of 22(mg/kg).; assay type: functional; procedure, shortened: as §3
[12] = tested on: Mus musculus; experiment: […] anticancer activity against B6D2F-1 mice bearing P388 leukemia measured by the average weight change(g) after day 11 at an intravenous dose of 30(mg/kg).; assay type: functional; procedure, shortened: as §3
[13] = tested on: Mus musculus; experiment: […] anticancer activity against B6D2F-1 mice bearing P388 leukemia measured by the average weight change(g) after day 11 at an intravenous dose of 16(mg/kg).; assay type: functional; procedure, shortened: as §3
[14] = tested on: Mus musculus; experiment: […] anticancer activity against B6D2F-1 mice bearing P388 leukemia measured by the average weight change(g) after day 7 at an intravenous dose of 16(mg/kg).; assay type: functional; procedure, shortened: as §3
[15] = tested on: Mus musculus; experiment: […] anticancer activity against B6D2F-1 mice bearing P388 leukemia measured by the increase in lifespan at an intravenous dose of 22(mg/kg).; assay type: functional; procedure, shortened: as §2
[16] = tested on: Mus musculus; experiment: […] anticancer activity against B6D2F-1 mice bearing P388 leukemia measured by the increase in lifespan at an intravenous dose of 30(mg/kg).; assay type: functional; procedure, shortened: as §2
[17] = tested on: Mus musculus; experiment: […] anticancer activity against 4 B6D2F-1 mice bearing P388 leukemia measured by the toxicity death at an intravenous dose of 30(mg/kg).; assay type: organism-based; details: in vivo; procedure, shortened: as §2
[18] = tested on: Mus musculus; experiment: […] anticancer activity against 5 B6D2F-1 mice bearing P388 leukemia measured by the toxicity death at an intravenous dose of 16(mg/kg)..; assay type: organism-based; details: in vivo; procedure, shortened: as §2
[19] = tested on: Mus musculus; experiment: […] anticancer activity against 5 B6D2F-1 mice bearing P388 leukemia measured by the toxicity death at an intravenous dose of 22(mg/kg).; assay type: organism-based; details: in vivo; procedure, shortened: as §2
[20] = tested on: Mus musculus; experiment: […] anticancer activity against B6D2F-1 mice bearing P388 leukemia measured by the average weight change(g) after day 9 at an intravenous dose of 22(mg/kg).; assay type: functional; procedure, shortened: as §4
[21] = tested on: Mus musculus; experiment: […] anticancer activity against B6D2F-1 mice bearing P388 leukemia measured by the average body weight(g) after day 1 at an intravenous dose of 16(mg/kg).
[22] = tested on: Mus musculus; experiment: […] anticancer activity against B6D2F-1 mice bearing P388 leukemia measured by the average body weight(g) after day 1 at an intravenous dose of 22(mg/kg).
[23] = tested on: Mus musculus; experiment: […] anticancer activity against B6D2F-1 mice bearing P388 leukemia measured by the average body weight(g) after day 1 at an intravenous dose of 30(mg/kg).
[24] = tested on: Mus musculus; experiment: […] anticancer activity against B6D2F-1 mice bearing P388 leukemia measured by the Average survival time(day+/-SD) at an intravenous dose of 18(mg/kg).; assay type: functional; procedure, shortened: as §2
[25] = tested on: Mus musculus; experiment: […] anticancer activity against B6D2F-1 mice bearing P388 leukemia measured by the average survival time(day+/-SD) at an intravenous dose of 8(mg/kg)..; assay type: functional; procedure, shortened: as §2
[26] = tested on: Mus musculus; experiment: […] anticancer activity against B6D2F-1 mice bearing P388 leukemia measured by the Average survival time(day+/-SD) at an intravenous dose of 12(mg/kg).; assay type: functional; procedure, shortened: as §2
[27] = tested on: Mus musculus; experiment: […] anticancer activity against B6D2F-1 mice bearing P388 leukemia measured by the average weight change(g) after day 7 at an intravenous dose of 18(mg/kg).; assay type: functional; procedure, shortened: as §3
[28] = tested on: Mus musculus; experiment: […] anticancer activity against B6D2F-1 mice bearing P388 leukemia measured by the average weight change(g) after day 7 at an intravenous dose of 8(mg/kg).; assay type: functional; procedure, shortened: as §4
[29] = tested on: Mus musculus; experiment: […] anticancer activity against B6D2F-1 mice bearing P388 leukemia measured by the average weight change(g) after day 9 at an intravenous dose of 8(mg/kg).; assay type: functional; procedure, shortened: as §4
[30] = tested on: Mus musculus; experiment: […] anticancer activity against B6D2F-1 mice bearing P388 leukemia measured by the average weight change(g) after day 11 at an intravenous dose of 8(mg/kg).; assay type: functional; procedure, shortened: as §3
[31] = tested on: Mus musculus; experiment: […] anticancer activity against B6D2F-1 mice bearing P388 leukemia measured by the average weight change(g) after day 7 at an intravenous dose of 12(mg/kg).; assay type: functional; procedure, shortened: as §3
[32] = tested on: Mus musculus; experiment: […] anticancer activity against B6D2F-1 mice bearing P388 leukemia measured by the increase in lifespan(%) at an intravenous dose of 12(mg/kg).; assay type: functional; procedure, shortened: as §2
[33] = tested on: Mus musculus; experiment: […] anticancer activity against B6D2F-1 mice bearing P388 leukemia measured by the increase in lifespan(%) at an intravenous dose of 18(mg/kg).; assay type: functional; procedure, shortened: as §2
[34] = tested on: Mus musculus; experiment: […] anticancer activity against B6D2F-1 mice bearing P388 leukemia measured by the average weight change(g) after day 11 at an intravenous dose of 12(mg/kg).; assay type: functional; procedure, shortened: as §3
[35] = tested on: Mus musculus; experiment: […] anticancer activity against B6D2F-1 mice bearing P388 leukemia measured by the average weight change(g) after day 9 at an intravenous dose of 12(mg/kg).; assay type: functional; procedure, shortened: as §4
[36] = tested on: Mus musculus; experiment: […] anticancer activity against B6D2F-1 mice bearing P388 leukemia measured by the increase in lifespan(%) at an intravenous dose of 8(mg/kg)..; assay type: functional; procedure, shortened: as §2
[37] = tested on: Mus musculus; experiment: […] anticancer activity against B6D2F-1 mice bearing P388 leukemia measured by the average body weight(g) after day 1 at an intravenous dose of 8(mg/kg).
[38] = tested on: Mus musculus; experiment: […] anticancer activity against B6D2F-1 mice bearing P388 leukemia measured by the average body weight(g) after day 1 at an intravenous dose of 12(mg/kg).
[39] = tested on: Mus musculus; experiment: […] anticancer activity against B6D2F-1 mice bearing P388 leukemia measured by the average body weight(g) after day 1 at an intravenous dose of 18(mg/kg).

IC50 [1]: 2.3 nM
Compound: CCOC(=O)Nc1cc(CO)cc(Nc2c3cccc(C)c3nc3c(C(=O)NCCN(C)C)cccc23)c1

Compound: Nc1cc(CO)cc(Nc2c3ccccc3nc3ccccc23)c1
IC50 [2]: 27 nM
Average survival [3]: 21.1 days
Average survival [4]: 21.8 days
Average survival [5]: 14.9 days
Average weight change [6]: -1.3 g
Average weight change [7]: 0.2 g
Increase in life-span [8]: 133%
Average weight change [9]: -0.5 g
Average weight change [10]: -0.1 g
Average weight change [11]: -2.8 g
Average weight change [12]: -0.2 g
Average weight change [13]: -2.1 g
Average weight change [14]: 0.8 g
Increase in life-span [15]: 230%
Increase in life-span [16]: 240%
Toxicity related death [17]: 0
Toxicity related death [18]: 0
Toxicity related death [19]: 0
Average weight change [20]: -1.5 g
Body weight [21]: 23.3 g
Body weight [22]: 23.8 g
Body weight [23]: 22.6 g

Compound: COc1cc(NS(C)(=O)=O)ccc1Nc1c2ccccc2nc2ccccc12 [AMSACRINE]
Average survival [24]: 7.6 days
Average survival [25]: 12.2 days
Average survival [26]: 14.1 days
Average weight change [27]: -4.3 g
Average weight change [28]: 0.1 g
Average weight change [29]: -2.1 g
Average weight change [30]: -3.8 g
Average weight change [31]: -0.7 g
Increase in life-span [32]: 120%
Increase in life-span [33]: 19%
Average weight change [34]: -3.2 g
Average weight change [35]: -1.4 g
Increase in life-span [36]: 91%
Body weight [37]: 22.8 g
Body weight [38]: 22.7 g
Body weight [39]: 24.5 g
